Results on one sequence are retold here after paper PMC13334471 (Journal of molecular and cellular cardiology, 2026).

Experiment [1] addresses tropomyosin (rabbit cardiac α-tropomyosin) (Oryctolagus cuniculus, UniProt P58772). Nature of the experiment: LSPR binding of cTnT-C14 peptides to immobilized tropomyosin. The settings on record: peptide 2 μM, mutants vs WT. The essentials:
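Rabbit cardiac α-Tm immobilized on a carboxyl-gold LSPR chip from 50 μg/mL in 10 mM Na acetate pH 4.0. Blocked with 1 M ethanolamine, then 1 mM 6-mercapto-1-hexanol in 30% EtOH. Peptides flowed at 20 μL/min for 4 min in 0.1 M KCl, 3 mM MgCl2, 10 mM imidazole-HCl pH 7.0; buffer dissociation to baseline or plateau. Plateau Δpm taken; 1:1 fit; KD = koff/kon.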

In another experiment the target is F-actin (Oryctolagus cuniculus, UniProt P68135). Briefly: LSPR direct binding of cTnT-C14 peptides to immobilized F-actin. The settings on record: mutants vs WT. Further details: species or system rabbit. Put shortly:
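Rabbit back-muscle F-actin immobilized on a carboxyl-gold LSPR chip with no Tm, run as for the Tm binding assay. Chip blocked with ethanolamine and 6-mercapto-1-hexanol. Peptides flowed at 20 μL/min in 0.1 M KCl, 3 mM MgCl2, 10 mM imidazole-HCl pH 7.0, then buffer dissociation. Plateau Δpm taken; rate constants from 1:1 fit; KD = koff/kon.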

On to INVLRNRINDNQKV [E16], for which, in experiment [1], the “Tm binding / binding signal (in words)” value was “non-Tm-binding”. For the same sequence, on F-actin, the “F-actin binding / binding signal (in words)” value is listed as “non-actin-binding”.
